In ChEMBL document CHEMBL4422632, “Design of Novel Inhibitors of Human Thymidine Phosphorylase: Synthesis, Enzyme Inhibition, in Vitro Toxicity, and Impact on Human Glioblastoma Cancer” (J Med Chem, 2019):
pIC50: −log10 of the molar value. Active and inactive are the calls of the source. The rule behind the calls is not given here.

Columns and labels:
[1] = Cytotoxicity against human HepG2 cells assessed as cell viability at 100 uM after 72 hrs by neutral red uptake-based assay relative to control; conditions: read-out: Activity
Summary of the method: (§1)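 Cells grown in DMEM with 10% FBS at 37 °C, 5% CO₂; seeded 2 x 10³ cells/well, adhered 24 h, then exposed 72 h. MTT: 1 mg/mL for 3 h, formazan in DMSO, absorbance 595 nm. NRU: neutral red 25 µg/mL in serum-free medium for 3 h, desorbed in ethanol:acetic acid:water. Viability as % of untreated control; mean ± SEM of three to five independent experiments in triplicate.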

[2] = Cytotoxicity against human U87MG cells assessed as cell viability at 250 uM after 72 hrs by neutral red uptake-based assay relative to control; set-up: species or system U-87MG ATCC; conditions: read-out: Activity
Summary of the method: (§2)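 Cells kept in DMEM with 10% heat-inactivated FBS, 1% penicillin-streptomycin and 0.1% fungizone at 37 °C, 5% CO₂. U-87 MG seeded at 2 x 10^3 cells/well, RAW 264.7 at 5 x 10^2, adhered 24 h, then exposed 72 h. MTT: 1 mg/mL for 3 h, formazan in DMSO, A595. NRU: 25 μg/mL dye, 3 h, ethanol:acetic acid:water desorb. Untreated wells = 100%; three to five independent experiments in triplicate.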

[3] = Intrinsic clearance in human liver S9 fraction at 2 uM up to 30 mins in presence of NADPH by HPLC-MS/MS analysis; type: ADME, subcellular; conditions: read-out: CLH
[4] = AUMCt in CF1 mouse at 50 mg/kg, ip by non-compartmental analysis; type: ADME, organism-based; conditions: in vivo
Summary of the method: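 Male CF1 mice, single ip 50 mg/kg in 0.9% saline, 3 animals per time point sampled 0.03–2 h; heparinized blood. AUMC0→t computed by trapezoidal rule to last point (2 h); non-compartmental analysis.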

[5] = Cytotoxicity against African green monkey Vero cells assessed as cell viability at 1000 uM after 72 hrs by MTT assay relative to control; type: cell-based; conditions: chlorocebus sabaeus, read-out: Activity; summary of the method: as §1
[6] = Cytotoxicity against mouse RAW264.7 cells assessed as cell viability at 25 uM after 72 hrs by MTT assay relative to control; type: cell-based; conditions: read-out: Activity; summary of the method: as §2
[7] = Cytotoxicity against human HaCaT cells assessed as cell viability at 1000 uM after 72 hrs by neutral red uptake-based assay relative to control; conditions: read-out: Activity; summary of the method: as §1
[8] = Cytotoxicity against mouse RAW264.7 cells assessed as cell viability at 1000 uM after 72 hrs by MTT assay relative to control; type: cell-based; conditions: read-out: Activity; summary of the method: as §2
[9] = AUCM (0 to infinity) in CF1 mouse at 50 mg/kg, ip by non-compartmental analysis; type: ADME, organism-based; conditions: in vivo
[10] = Cytotoxicity against human HaCaT cells assessed as cell viability at 50 uM after 72 hrs by neutral red uptake-based assay relative to control; conditions: read-out: Activity; summary of the method: as §1
U-87 MG [11] = experiment: Induction of apoptosis in human U87MG cells xenografted in BALB/c nude mouse assessed as caspase-3 levels at 50 mg/kg, ip after 14 days by immunohistochemistry; type: functional, organism-based; conditions: U-87MG ATCC
Summary of the method: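 Male BALB/c nude mice implanted subcutaneously with 5 x 10⁵ U-87 MG cells in the right flank. Treated IP at 50 mg/kg/day for 14 days, with saline controls, starting once tumors reached about 50 mm³. Tumors fixed in formaldehyde and cut at 3 µm. Citrate pH 6 antigen retrieval.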

[12] = Cytotoxicity against mouse RAW264.7 cells assessed as cell viability at 500 uM after 72 hrs by neutral red uptake-based assay relative to control; conditions: read-out: Activity; summary of the method: as §2
[13] = Half life in human liver S9 fraction at 2 uM up to 30 mins in presence of NADPH by HPLC-MS/MS analysis; type: ADME, subcellular
[14] = Cytotoxicity against mouse RAW264.7 cells assessed as cell viability at 1000 uM after 72 hrs by neutral red uptake-based assay relative to control; conditions: read-out: Activity; summary of the method: as §2
[15] = Cytotoxicity against African green monkey Vero cells assessed as cell viability at 25 uM after 72 hrs by MTT assay relative to control; type: cell-based; conditions: chlorocebus sabaeus, read-out: Activity; summary of the method: as §1
U-87 MG [16] = experiment: Anti-angiogenic activity in tumor of human U87MG cells xenografted in nude BALB/c mouse assessed as reduction in CD31 staining at 50 mg/kg, ip administered for 14 days by immunohistochemistry; type: functional, organism-based; conditions: U-87MG ATCC
Summary of the method: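 Male nude mice bearing subcutaneous right-flank xenografts of 5 x 10⁵ U-87 MG cells; dosing began at about 50 mm³ tumors, ip daily for 14 days. Tumors formalin-fixed, paraffin sections 3 µm; citrate pH 6 antigen retrieval at 95-98 °C; primary antibody overnight at 4 °C, HRP secondary, DAB. Positive area quantified by optical density at x200, 4 images per tumor; mean ± SEM, one-way ANOVA with Dunnett.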

[17] = Cytotoxicity against mouse RAW264.7 cells assessed as cell viability at 50 uM after 72 hrs by neutral red uptake-based assay relative to control; conditions: read-out: Activity; summary of the method: as §2
[18] = Cytotoxicity against human HepG2 cells assessed as cell viability at 500 uM after 72 hrs by MTT assay relative to control; type: cell-based; conditions: read-out: Activity; summary of the method: as §1
[19] = Cytotoxicity against African green monkey Vero cells assessed as cell viability at 50 uM after 72 hrs by neutral red uptake-based assay relative to control; conditions: chlorocebus sabaeus, read-out: Activity; summary of the method: as §1
[20] = Cytotoxicity against African green monkey Vero cells assessed as cell viability at 500 uM after 72 hrs by neutral red uptake-based assay relative to control; conditions: chlorocebus sabaeus, read-out: Activity; summary of the method: as §1
[21] = Cytotoxicity against African green monkey Vero cells assessed as cell viability at 500 uM after 72 hrs by MTT assay relative to control; type: cell-based; conditions: chlorocebus sabaeus, read-out: Activity; summary of the method: as §1
[22] = Cytotoxicity against human U87MG cells assessed as cell viability at 25 uM after 72 hrs by MTT assay relative to control; type: cell-based, U-87MG ATCC; conditions: read-out: Activity; summary of the method: as §2
[23] = Cytotoxicity against human HepG2 cells assessed as cell viability at 250 uM after 72 hrs by neutral red uptake-based assay relative to control; conditions: read-out: Activity; summary of the method: as §1
Cytochrome P450 2E1 = Cytochrome P450 2E1 (Homo sapiens, UniProt P05181); experiment: Inhibition of CYP2E1 in human liver microsomes by HPLC-MS/MS analysis; type: ADME
U-87 MG [24] = experiment: Antitumor activity against human U87MG cells xenografted in BALB/c nude mouse assessed as tumor growth inhibition 50 mg/kg/day, ip administered for 14 days; type: functional, organism-based; conditions: U-87MG ATCC
Summary of the method: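 5 x 10⁵ U-87 MG cells implanted subcutaneously in right flank of male BALB/c nude mice; at about 50 mm³, randomized to saline or ip 50 mg/kg/day, with temozolomide 50 mg/kg/day in the combination arm, for 14 days. Relative tumor volume = volume on day / day 0; TGI on day 14 = [1 − RTV treated/RTV control] x 100. Two-way ANOVA with Bonferroni.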

[25] = Cytotoxicity against African green monkey Vero cells assessed as cell viability at 100 uM after 72 hrs by MTT assay relative to control; type: cell-based; conditions: chlorocebus sabaeus, read-out: Activity; summary of the method: as §1
[26] = Cytotoxicity against human U87MG cells assessed as cell viability at 250 uM after 72 hrs by MTT assay relative to control; type: cell-based, U-87MG ATCC; conditions: read-out: Activity; summary of the method: as §2
[27] = Cytotoxicity against African green monkey Vero cells assessed as cell viability at 250 uM after 72 hrs by MTT assay relative to control; type: cell-based; conditions: chlorocebus sabaeus, read-out: Activity; summary of the method: as §1
Cytochrome P450 2C19 = Cytochrome P450 2C19 (Homo sapiens, UniProt P33261); experiment: Inhibition of CYP2C19 in human liver microsomes by HPLC-MS/MS analysis; type: ADME
[28] = Cytotoxicity against human HaCaT cells assessed as cell viability at 500 uM after 72 hrs by neutral red uptake-based assay relative to control; conditions: read-out: Activity; summary of the method: as §1

Chain of Cytochrome P450 2E1 (P05181 whole entry): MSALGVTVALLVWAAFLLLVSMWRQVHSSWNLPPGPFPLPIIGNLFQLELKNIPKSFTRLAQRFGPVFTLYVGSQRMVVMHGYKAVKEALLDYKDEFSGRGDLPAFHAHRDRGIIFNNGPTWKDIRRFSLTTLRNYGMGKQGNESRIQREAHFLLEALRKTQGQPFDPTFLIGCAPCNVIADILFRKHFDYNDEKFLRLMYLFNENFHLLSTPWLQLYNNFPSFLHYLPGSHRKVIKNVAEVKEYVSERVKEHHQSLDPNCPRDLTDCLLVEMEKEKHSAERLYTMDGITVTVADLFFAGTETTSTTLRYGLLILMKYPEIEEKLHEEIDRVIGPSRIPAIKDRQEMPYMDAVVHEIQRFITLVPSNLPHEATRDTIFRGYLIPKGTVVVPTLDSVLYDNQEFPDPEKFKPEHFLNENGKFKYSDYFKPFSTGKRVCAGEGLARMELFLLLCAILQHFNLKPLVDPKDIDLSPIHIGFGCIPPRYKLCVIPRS
Chain of Cytochrome P450 2C19 (P33261 whole entry): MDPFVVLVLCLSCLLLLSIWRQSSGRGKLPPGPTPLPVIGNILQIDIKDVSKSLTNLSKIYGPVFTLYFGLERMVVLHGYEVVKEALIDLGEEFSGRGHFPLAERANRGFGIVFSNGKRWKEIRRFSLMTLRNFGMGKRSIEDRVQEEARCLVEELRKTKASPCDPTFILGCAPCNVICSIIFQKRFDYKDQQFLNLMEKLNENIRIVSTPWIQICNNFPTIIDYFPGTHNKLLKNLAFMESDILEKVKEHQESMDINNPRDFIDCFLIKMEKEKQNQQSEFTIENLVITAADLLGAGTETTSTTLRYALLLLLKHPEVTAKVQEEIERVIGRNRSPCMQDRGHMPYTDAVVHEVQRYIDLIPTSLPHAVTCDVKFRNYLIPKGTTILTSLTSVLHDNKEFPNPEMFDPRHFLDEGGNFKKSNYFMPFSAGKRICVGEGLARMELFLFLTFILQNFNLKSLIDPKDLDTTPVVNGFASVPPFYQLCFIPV

O=c1[nH]c(CNC(CO)CO)c(I)c(=O)[nH]1
viability at 72 h, 100 µM [1]: 102% | viability at 72 h, 250 µM [2]: 98% | CLint scaled at 2 µM [3]: 13 mL/min/kg | AUMCt [4]: 6.3 µg·h²/mL | viability at 72 h, 1000 µM [5]: 75% | viability at 72 h, 25 µM [6]: 103% | viability at 72 h, 1000 µM [7]: 75% | viability at 72 h, 1000 µM [8]: 72% | AUMC [9]: 7.6 µg·h²/mL | viability at 72 h, 50 µM [10]: 110% | Activity (U-87 MG [11]): inactive | viability at 72 h, 500 µM [12]: 82% | half-life at 2 µM [13]: 28.1 min | viability at 72 h, 1000 µM [14]: 48% | viability at 72 h, 25 µM [15]: 101% | Activity (U-87 MG [16]): Active | viability at 72 h, 50 µM [17]: 102% | viability at 72 h, 500 µM [18]: 94% | viability at 72 h, 50 µM [19]: 112% | viability at 72 h, 500 µM [20]: 90% | viability at 72 h, 500 µM [21]: 84% | viability at 72 h, 25 µM [22]: 101% | viability at 72 h, 250 µM [23]: 98% | pIC50 (Cytochrome P450 2E1): < 4.00 | TGI (U-87 MG [24]): Active | viability at 72 h, 100 µM [25]: 96% | viability at 72 h, 250 µM [26]: 97% | viability at 72 h, 250 µM [27]: 95% | pIC50 (Cytochrome P450 2C19): < 4.00 | viability at 72 h, 500 µM [28]: 95%
